According to ChEMBL document CHEMBL1275468, “Plasmid-mediated qnrB2 and carbapenemase gene bla(KPC-2) carried on the same plasmid in carbapenem-resistant ciprofloxacin-susceptible Enterobacter cloacae isolates” (2008):
≈ marks a conversion by molar mass, not a printed value.

Legend:
Assay type in all cases: functional
[1] = test system: Enterobacter cloacae; assay: Antimicrobial activity against Enterobacter cloacae isolate 18 containing PFGE genetic clone A expressing qnrB2 and beta-lactamase KPC-2 and SHV-12 gene by Etest
[2] = test system: Escherichia coli; assay: Antimicrobial activity against Escherichia coli T-622 harboring expressing qnrB2 and beta-lactamase KPC-2 and SHV-12 gene by Etest
Procedure, shortened: (§1)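 MIC read by Etest. Strains are E. coli GeneHogs (recA1) transformants. Plasmid DNA from clinical E. cloacae isolates was introduced by electroporation. Transformants were selected on LB agar with 100 μg/ml ampicillin, then PCR-screened for blaKPC, blaSHV and qnr genes.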

[3] = test system: Enterobacter cloacae; assay: Antimicrobial activity against Enterobacter cloacae isolate 837 containing PFGE genetic clone B expressing qnrB2 and beta-lactamase KPC-2 and SHV-12 gene by Etest
[4] = test system: Enterobacter cloacae; assay: Antimicrobial activity against Enterobacter cloacae isolate 293 containing PFGE genetic clone A expressing qnrB2 and beta-lactamase KPC-2 and SHV-12 gene by Etest
[5] = test system: Enterobacter cloacae; assay: Antimicrobial activity against Enterobacter cloacae isolate 140 containing PFGE genetic clone A expressing beta-lactamase KPC-2 and SHV-12 gene by Etest
[6] = test system: Enterobacter cloacae; assay: Antimicrobial activity against Enterobacter cloacae isolate 533 containing PFGE genetic clone A expressing qnrB2 and beta-lactamase KPC-2 and SHV-12 gene by Etest
[7] = test system: Escherichia coli; assay: Antimicrobial activity against Escherichia coli GeneHogs by Etest
Procedure, shortened: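 MIC read by Etest on the plasmid-free electroporation recipient, E. coli GeneHogs (recA1 mutant).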

[8] = test system: Enterobacter cloacae; assay: Antimicrobial activity against Enterobacter cloacae isolate 658 containing PFGE genetic clone B expressing qnrB2 and beta-lactamase KPC-2 and SHV-12 gene by Etest
[9] = test system: Enterobacter cloacae; assay: Antimicrobial activity against Enterobacter cloacae isolate 622 containing PFGE genetic clone A expressing qnrB2 and beta-lactamase KPC-2 and SHV-12 gene by Etest
[10] = test system: Escherichia coli; assay: Antimicrobial activity against Escherichia coli T-625 harboring expressing qnrB2 and beta-lactamase KPC-2 and SHV-12 gene by Etest; procedure, shortened: as §1
[11] = test system: Enterobacter cloacae; assay: Antimicrobial activity against Enterobacter cloacae isolate 656 containing PFGE genetic clone A expressing beta-lactamase KPC-2 and SHV-12 gene by Etest
[12] = test system: Enterobacter cloacae; assay: Antimicrobial activity against Enterobacter cloacae isolate 1 containing PFGE genetic clone A expressing qnrB2 and beta-lactamase KPC-2 and SHV-12 gene by Etest
[13] = test system: Escherichia coli; assay: Antimicrobial activity against Escherichia coli T-781 harboring expressing qnrB2 and beta-lactamase KPC-2 and SHV-12 gene by Etest; procedure, shortened: as §1
[14] = test system: Enterobacter cloacae; assay: Antimicrobial activity against Enterobacter cloacae isolate 4469 containing PFGE genetic clone C expressing qnrB2 and beta-lactamase KPC-2 and SHV-12 gene by Etest
[15] = test system: Enterobacter cloacae; assay: Antimicrobial activity against Enterobacter cloacae isolate 625 containing PFGE genetic clone A expressing qnrB2 and beta-lactamase KPC-2 and SHV-12 gene by Etest
[16] = test system: Enterobacter cloacae; assay: Antimicrobial activity against Enterobacter cloacae isolate 781 containing PFGE genetic clone B expressing qnrB2 and beta-lactamase KPC-2 and SHV-12 gene by Etest
[17] = test system: Enterobacter cloacae; assay: Antimicrobial activity against Enterobacter cloacae isolate 151 containing PFGE genetic clone A expressing qnrB2 and beta-lactamase KPC-2 gene by Etest
[18] = test system: Enterobacter cloacae; assay: Antimicrobial activity against Enterobacter cloacae isolate 185 containing PFGE genetic clone A expressing qnrB2 aac(6')-Ib-cr and beta-lactamase KPC-2 and SHV-12 gene by Etest
[19] = test system: Enterobacter cloacae; assay: Antimicrobial activity against Enterobacter cloacae isolate 649 containing PFGE genetic clone B expressing qnrB2 and beta-lactamase KPC-2 and SHV-12 gene by Etest

Molecule: CC(C)(O/N=C(\C(=O)N[C@@H]1C(=O)N2C(C(=O)[O-])=C(C[n+]3ccccc3)CS[C@H]12)c1csc(N)n1)C(=O)O [CEFTAZIDIME]
- MIC [1]: ≥ 64 µg/mL
- MIC [2]: 32 µg/mL (≈ 58.5 µM)
- MIC [3]: ≥ 64 µg/mL
- MIC [4]: ≥ 64 µg/mL
- MIC [5]: ≥ 64 µg/mL
- MIC [6]: ≥ 64 µg/mL
- MIC [7]: ≤ 1 µg/mL
- MIC [8]: ≥ 64 µg/mL
- MIC [9]: ≥ 64 µg/mL
- MIC [10]: 32 µg/mL (≈ 58.5 µM)
- MIC [11]: ≥ 64 µg/mL
- MIC [12]: ≥ 64 µg/mL
- MIC [13]: 32 µg/mL (≈ 58.5 µM)
- MIC [14]: ≥ 64 µg/mL
- MIC [15]: ≥ 64 µg/mL
- MIC [16]: ≥ 64 µg/mL
- MIC [17]: 16 µg/mL (≈ 29.3 µM)
- MIC [18]: ≥ 64 µg/mL
- MIC [19]: ≥ 64 µg/mL

Molecule: C[C@H]1[C@H](NC(=O)/C(=N\OC(C)(C)C(=O)O)c2csc(N)n2)C(=O)N1S(=O)(=O)O [AZTREONAM]
- MIC [2]: ≥ 64 µg/mL
- MIC [7]: ≤ 1 µg/mL
- MIC [10]: ≥ 64 µg/mL
- MIC [13]: 32 µg/mL (≈ 73.5 µM)

Molecule: GENTAMICIN
- MIC [1]: > 16 µg/mL
- MIC [2]: > 16 µg/mL
- MIC [3]: > 16 µg/mL
- MIC [4]: > 16 µg/mL
- MIC [5]: > 16 µg/mL
- MIC [6]: > 16 µg/mL
- MIC [7]: < 1 µg/mL
- MIC [8]: > 16 µg/mL
- MIC [9]: > 16 µg/mL
- MIC [10]: > 16 µg/mL
- MIC [11]: > 16 µg/mL
- MIC [12]: > 16 µg/mL
- MIC [13]: > 16 µg/mL
- MIC [14]: > 16 µg/mL
- MIC [15]: > 16 µg/mL
- MIC [16]: > 16 µg/mL
- MIC [17]: > 16 µg/mL
- MIC [18]: > 16 µg/mL
- MIC [19]: > 16 µg/mL

Molecule: C[C@H]1COc2c(N3CCN(C)CC3)c(F)cc3c(=O)c(C(=O)O)cn1c23.C[C@H]1COc2c(N3CCN(C)CC3)c(F)cc3c(=O)c(C(=O)O)cn1c23.O [LEVOFLOXACIN]
- MIC [1]: 0.5 µg/mL
- MIC [2]: 0.023 µg/mL
- MIC [3]: 0.75 µg/mL
- MIC [4]: 0.75 µg/mL
- MIC [5]: 0.094 µg/mL
- MIC [6]: 0.38 µg/mL
- MIC [8]: 1 µg/mL
- MIC [9]: 0.5 µg/mL
- MIC [10]: 0.094 µg/mL
- MIC [11]: 0.5 µg/mL
- MIC [12]: 0.38 µg/mL
- MIC [13]: 0.047 µg/mL
- MIC [14]: 0.5 µg/mL
- MIC [15]: 0.5 µg/mL
- MIC [16]: 0.5 µg/mL
- MIC [17]: 0.5 µg/mL
- MIC [18]: 0.5 µg/mL
- MIC [19]: 0.75 µg/mL

Molecule: CCn1cc(C(=O)O)c(=O)c2ccc(C)nc21 [NALIDIXIC ACID]
- MIC [1]: 16 µg/mL (≈ 68.9 µM)
- MIC [2]: 2 µg/mL (≈ 8.61 µM)
- MIC [3]: 16 µg/mL (≈ 68.9 µM)
- MIC [4]: 16 µg/mL (≈ 68.9 µM)
- MIC [5]: 4 µg/mL (≈ 17.2 µM)
- MIC [6]: 16 µg/mL (≈ 68.9 µM)
- MIC [7]: 2 µg/mL (≈ 8.61 µM)
- MIC [8]: 16 µg/mL (≈ 68.9 µM)
- MIC [9]: 16 µg/mL (≈ 68.9 µM)
- MIC [10]: 4 µg/mL (≈ 17.2 µM)
- MIC [11]: 16 µg/mL (≈ 68.9 µM)
- MIC [12]: 16 µg/mL (≈ 68.9 µM)
- MIC [13]: 2 µg/mL (≈ 8.61 µM)
- MIC [14]: 16 µg/mL (≈ 68.9 µM)
- MIC [15]: 16 µg/mL (≈ 68.9 µM)
- MIC [16]: 16 µg/mL (≈ 68.9 µM)
- MIC [17]: 16 µg/mL (≈ 68.9 µM)
- MIC [18]: 16 µg/mL (≈ 68.9 µM)
- MIC [19]: 16 µg/mL (≈ 68.9 µM)

Molecule: C[C@@H](O)[C@H]1C(=O)N2C(C(=O)O)=C(S[C@@H]3CN[C@H](C(=O)Nc4cccc(C(=O)O)c4)C3)[C@H](C)[C@H]12
- MIC [1]: 4 µg/mL (≈ 8.41 µM)
- MIC [2]: 8 µg/mL (≈ 16.8 µM)
- MIC [3]: 8 µg/mL (≈ 16.8 µM)
- MIC [4]: > 32 µg/mL
- MIC [5]: > 32 µg/mL
- MIC [6]: 24 µg/mL (≈ 50.5 µM)
- MIC [7]: 0.012 µg/mL (≈ 0.0252 µM)
- MIC [8]: 12 µg/mL (≈ 25.2 µM)
- MIC [9]: 32 µg/mL (≈ 67.3 µM)
- MIC [10]: 8 µg/mL (≈ 16.8 µM)
- MIC [11]: 16 µg/mL (≈ 33.6 µM)
- MIC [12]: 32 µg/mL (≈ 67.3 µM)
- MIC [13]: 12 µg/mL (≈ 25.2 µM)
- MIC [14]: > 32 µg/mL
- MIC [15]: 24 µg/mL (≈ 50.5 µM)
- MIC [16]: > 32 µg/mL
- MIC [17]: > 32 µg/mL
- MIC [18]: 4 µg/mL (≈ 8.41 µM)
- MIC [19]: 16 µg/mL (≈ 33.6 µM)

Molecule: NCC[C@H](O)C(=O)N[C@@H]1C[C@H](N)[C@@H](O[C@H]2O[C@H](CN)[C@@H](O)[C@H](O)[C@H]2O)[C@H](O)[C@H]1O[C@H]1O[C@H](CO)[C@@H](O)[C@H](N)[C@H]1O [AMIKACIN]
- MIC [1]: ≤ 2 µg/mL
- MIC [2]: ≤ 2 µg/mL
- MIC [3]: 32 µg/mL (≈ 54.6 µM)
- MIC [4]: 16 µg/mL (≈ 27.3 µM)
- MIC [5]: ≤ 2 µg/mL
- MIC [6]: ≤ 2 µg/mL
- MIC [7]: ≤ 2 µg/mL
- MIC [8]: ≤ 2 µg/mL
- MIC [9]: ≤ 2 µg/mL
- MIC [10]: ≤ 2 µg/mL
- MIC [11]: ≤ 2 µg/mL
- MIC [12]: ≤ 2 µg/mL
- MIC [13]: ≤ 2 µg/mL
- MIC [14]: ≤ 2 µg/mL
- MIC [15]: ≤ 2 µg/mL
- MIC [16]: ≤ 2 µg/mL
- MIC [17]: ≤ 2 µg/mL
- MIC [18]: ≤ 2 µg/mL
- MIC [19]: ≤ 2 µg/mL

Molecule: C[C@@H](O)[C@H]1C(=O)N2C(C(=O)O)=C(S[C@@H]3CN[C@H](C(=O)N(C)C)C3)[C@H](C)[C@H]12 [MEROPENEM]
- MIC [1]: > 32 µg/mL
- MIC [2]: 3 µg/mL (≈ 7.82 µM)
- MIC [3]: 6 µg/mL (≈ 15.6 µM)
- MIC [4]: 8 µg/mL (≈ 20.9 µM)
- MIC [5]: 4 µg/mL (≈ 10.4 µM)
- MIC [6]: 2 µg/mL (≈ 5.22 µM)
- MIC [7]: 0.016 µg/mL (≈ 0.0417 µM)
- MIC [8]: 24 µg/mL (≈ 62.6 µM)
- MIC [9]: 8 µg/mL (≈ 20.9 µM)
- MIC [10]: 3 µg/mL (≈ 7.82 µM)
- MIC [11]: 6 µg/mL (≈ 15.6 µM)
- MIC [12]: 2 µg/mL (≈ 5.22 µM)
- MIC [13]: 2 µg/mL (≈ 5.22 µM)
- MIC [14]: 8 µg/mL (≈ 20.9 µM)
- MIC [15]: 6 µg/mL (≈ 15.6 µM)
- MIC [16]: > 32 µg/mL
- MIC [17]: > 32 µg/mL
- MIC [18]: 24 µg/mL (≈ 62.6 µM)
- MIC [19]: 4 µg/mL (≈ 10.4 µM)

Molecule: C[C@@H](O)[C@H]1C(=O)N2C(C(=O)O)=C(SCCNC=N)C[C@H]12 [IMIPENEM ANHYDROUS]
- MIC [1]: 8 µg/mL (≈ 26.7 µM)
- MIC [2]: 4 µg/mL (≈ 13.4 µM)
- MIC [3]: 6 µg/mL (≈ 20 µM)
- MIC [4]: > 32 µg/mL
- MIC [5]: > 32 µg/mL
- MIC [6]: 4 µg/mL (≈ 13.4 µM)
- MIC [7]: 0.125 µg/mL (≈ 0.418 µM)
- MIC [8]: > 32 µg/mL
- MIC [9]: 24 µg/mL (≈ 80.2 µM)
- MIC [10]: 8 µg/mL (≈ 26.7 µM)
- MIC [11]: 32 µg/mL (≈ 107 µM)
- MIC [12]: 16 µg/mL (≈ 53.4 µM)
- MIC [13]: 3 µg/mL (≈ 10 µM)
- MIC [14]: 24 µg/mL (≈ 80.2 µM)
- MIC [15]: 16 µg/mL (≈ 53.4 µM)
- MIC [16]: > 32 µg/mL
- MIC [17]: 12 µg/mL (≈ 40.1 µM)
- MIC [18]: 8 µg/mL (≈ 26.7 µM)
- MIC [19]: 32 µg/mL (≈ 107 µM)
